Test [1] has as its system Jurkat. Kind of test: Antiproliferative activity against human Jurkat T cells after 48 hrs by MTT assay. For orientation: Formazan colour is commonly taken as a measure of viable cells.
A further test concerns T47D. Kind of test: Antiproliferative activity against human T47D cells at 4 uM after 48 hrs by MTT assay. The test is classed as functional. In a few lines: (§1)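 Epithelial cancer lines came from ATCC and were seeded the day before in complete medium: PC-3, SkOV3 and A549 at 3,000/well; MiaPaCa-2 and BxPC-3 at 4,000; T-47D and MDA-MB-468 at 5,000. Medium was switched to 0.5% FBS just before exposure to 4 μM. Read-out was MTT (4 h, 37 °C), SDS/HCl solubilisation, A595 minus cell-free blank. Growth inhibition was taken versus DMSO (≤0.1% v/v) controls, ≥2 experiments in triplicate.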

In another test the test system is PC-3. Kind of test: Antiproliferative activity against human PC3 cells at 4 uM after 48 hrs by MTT assay. The test is classed as functional. Particulars: PC-3, 48 h. In a few lines:
as §1

For test [2], the target named is T1, Retinoic acid receptor RXR-alpha (Mus musculus, UniProt P28700).
T1 sequence (P28700 whole entry): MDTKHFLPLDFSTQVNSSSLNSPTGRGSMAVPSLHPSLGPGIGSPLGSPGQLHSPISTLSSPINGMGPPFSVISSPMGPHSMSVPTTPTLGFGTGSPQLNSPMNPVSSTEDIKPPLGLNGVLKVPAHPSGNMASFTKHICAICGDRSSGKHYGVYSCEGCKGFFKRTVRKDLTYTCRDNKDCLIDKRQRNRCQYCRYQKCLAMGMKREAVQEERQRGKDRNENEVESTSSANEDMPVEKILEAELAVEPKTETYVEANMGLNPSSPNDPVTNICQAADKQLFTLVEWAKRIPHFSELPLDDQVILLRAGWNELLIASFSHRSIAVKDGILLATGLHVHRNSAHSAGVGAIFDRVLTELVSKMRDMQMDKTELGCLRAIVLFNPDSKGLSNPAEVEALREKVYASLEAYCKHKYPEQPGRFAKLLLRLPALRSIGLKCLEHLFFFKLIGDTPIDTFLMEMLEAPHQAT
Kind of test: Transactivation of Gal4-LBD fused mouse RXRalpha (218 to 467) transfected in african green monkey CV1 cells assessed as luciferase activity at after 6 hrs by Dual-light chemiluminescent assay. It counts as cell-based, CV-1.

Test [3] concerns the target T2, Retinoic acid receptor RXR-alpha (Mus musculus) (UniProt P28700).
T2 sequence (whole entry): T1 sequence (P28700 whole entry)
Kind of test: Transactivation of Gal4-LBD fused mouse RXRalpha (218 to 467) transfected in african green monkey CV1 cells assessed as luciferase activity at 2 uM after 6 hrs by Dual-light chemiluminescent assay relative to 9-cis-retinoic acid. The test is classed as cell-based. Particulars: CV-1. A digest of the protocol: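 Transfected CV-1 cells carried Gal4-LBD constructs: hRARα 156–462, hRARβ 169–448, hRARγ 178–454 or mRXRα 218–467. Transfection used 10 ng Gal4-LBD, 100 ng UAS-luciferase and 25 ng β-gal vector. After 16 h the medium was changed to 5% charcoal-treated FBS. Cells were stimulated with 2 μM analog for 6 h (RARα, RARβ, RXRα) or 20 h (RARγ). Reference agonists were 1 μM atRA (RARα) and 1 μM 9cRA (RXRα). Luciferase and β-galactosidase were read by chemiluminescence.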

Test [4] concerns Jurkat. Kind of test: Induction of apoptosis in human Jurkat T cells assessed as induction of DEVDase activity at 4 uM after 4 hrs by fluorescence assay. The test is classed as functional, cell-based. In a few lines: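 Jurkat cells (40,000/well, 10^6 cells/mL, RPMI with 0.5% FBS) were treated for 4 h; controls got 0.1% DMSO. Lysis was in CE buffer (PIPES pH 7, NP-40, cytochalasin B, protease inhibitors) for 30 min at 4 °C. Lysates were mixed with 2x caspase buffer (HEPES pH 7.4, CHAPS, sucrose) holding 100 μM Ac-DEVD-AFC and incubated at 37 °C for 30 min. AFC was read every 2 min, ex 390/em 510 nm.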

For test [5], the target named is T2, Retinoic acid receptor RXR-alpha (Mus musculus). Kind of test: Transactivation of Gal4-LBD fused mouse RXRalpha (218 to 467) transfected in african green monkey CV1 cells assessed as luciferase activity at 2 uM after 6 hrs by Dual-light chemiluminescent assay relative to LGD1069. It counts as cell-based. Particulars: CV-1.
Test [6] concerns Jurkat. Kind of test: Antiproliferative activity against human Jurkat T cells at 62.5 nM after 48 hrs by MTT assay. The test is classed as functional, cell-based. In a few lines: (§2)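 Jurkat T cells were resuspended at 10^5 cells/mL in RPMI with 0.5% FBS (10,000/well) and seeded immediately before dosing at 62.5 nM–2 μM for two days. Viability was read by MTT (4 h, 37 °C), formazan dissolved in 10% SDS/10 mM HCl, A595 with cell-free background subtracted. Values are relative to DMSO controls (≤0.1% v/v); at least two experiments in triplicate.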

Test [7] relates to Jurkat. Kind of test: Antiproliferative activity against human Jurkat T cells at 2 uM after 48 hrs by MTT assay. It counts as functional, cell-based. In a few lines: as §2

The values that follow come from ChEMBL document CHEMBL1158389, “Highly twisted adamantyl arotinoids: synthesis, antiproliferative effects and RXR transactivation profiles” (Eur J Med Chem, 2009).

Active and inactive are the calls of the source. No cut-off for these calls is given here.

As a reminder, the IC50 is the midpoint of a concentration-inhibition curve. As usually defined, the inhibition is how much of the control response was suppressed. A word on the EC50: it is the concentration needed to bring the measured effect to its halfway point. For the compound `COCCOCOc1cc(C)c(-c2ccc3cc(C(=O)O)ccc3c2Cl)cc1C12CC3CC(CC(C3)C1)C2`, the concentration for half-maximal inhibition (IC50) in the test with Jurkat [1] is 707 nM. Further, the inhibition at 4 µM with T47D was 46.1%; in the test on PC-3, 97.6%. Further, in [2], the EC50 is 667 nM. For the same compound, the Activity in test [3] and in test [5] was 45% in each case. Moreover, the result in the test with Jurkat [4] was Active. Further, the outcome with Jurkat [6] was inactive.
In the case of `COCCOCOc1cc(C)c(-c2ccc(CC(=O)O)cc2Cl)cc1C12CC3CC(CC(C3)C1)C2`, the inhibition at 4 µM came out at 27.6% in the test on T47D and 52.2% in the test on PC-3. The EC50 in test [2] worked out at 1140 nM. Besides, the result with Jurkat [7] was Active.
